Assay results published in ChEMBL document CHEMBL1142125, “Bioactive lignans from Peperomia duclouxii” (J Nat Prod, 2007).
In brackets after ≈: the same amount, converted by molar mass.

Assays:
WI-38 = test: Growth inhibition of human WI38 cells; assay type: functional, cell-based
Procedure, shortened: (§1)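 Growth inhibition assays. WI-38 cells were kept in Eagle's MEM and VA-13 cells in RITC 80-7, both with 10% (v/v) FBS and 80 µg/mL kanamycin. HepG2 cells were kept in D-MEM with 10% (v/v) FBS and 80 µg/mL kanamycin. IC50 is the concentration giving 50% growth inhibition.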

WI-38 VA13 = test: Growth inhibition of human VA13 cells; assay type: functional, cell-based; procedure, shortened: as §1
HepG2 = test: Growth inhibition of human HepG2 cells; assay type: functional, cell-based; procedure, shortened: as §1
[1] = Effect on calcein accumulation in human multidrug-resistant 2780AD cells at 0.25 ug/mL relative to control; assay type: functional, A2780 ADR
Procedure, shortened: (§2)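 Calcein accumulation assay. Multidrug-resistant human ovarian cancer 2780AD (AD10) cells were grown in RPMI-1640 with 10% (v/v) FBS and 80 µg/mL kanamycin. Calcein formed from calcein AM by endogenous esterase served as the efflux probe. Cells were tested at 0.25, 2.5 and 25 µg/mL. Read-out was fluorescence per well, as the mean of triplicates, expressed relative to the untreated control or to the verapamil positive control.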

[2] = Effect on calcein accumulation in human multidrug-resistant 2780AD cells at 2.5 ug/mL relative to control; assay type: functional, A2780 ADR; procedure, shortened: as §2
[3] = Effect on calcein accumulation in human multidrug-resistant 2780AD cells at 25 ug/mL relative to control; assay type: functional, A2780 ADR; procedure, shortened: as §2
[4] = Effect on calcein accumulation in human multidrug-resistant 2780AD cells at 0.25 ug/mL relative to verapamil; assay type: functional, A2780 ADR; procedure, shortened: as §2
[5] = Effect on calcein accumulation in human multidrug-resistant 2780AD cells at 2.5 ug/mL relative to verapamil; assay type: functional, A2780 ADR; procedure, shortened: as §2
[6] = Effect on calcein accumulation in human multidrug-resistant 2780AD cells at 25 ug/mL relative to verapamil; assay type: functional, A2780 ADR; procedure, shortened: as §2
A549 [7] = test: Inhibition of IL-1-alpha-induced ICAM1 in human A549 cells; assay type: functional, cell-based
Procedure, shortened: (§3)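 ICAM-1 induction assay. Human A549 cells were grown in RPMI 1640 with heat-inactivated 10% FBS, penicillin G and streptomycin. Cells were stimulated with recombinant IL-1α or TNF-α. Cell-surface ICAM-1 was detected with mouse anti-human ICAM-1 antibody C167 plus a peroxidase-conjugated goat anti-mouse IgG, and an IC50 was derived.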

A549 [8] = test: Inhibition of TNF-alpha-induced ICAM1 in human A549 cells; assay type: functional, cell-based; procedure, shortened: as §3
A549 [9] = test: Cytotoxicity against human A549 cells by MTT assay; assay type: cell-based
Procedure, shortened: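 Cell viability was measured by MTT assay in human A549 cells grown in RPMI 1640 with heat-inactivated 10% FBS, penicillin G and streptomycin. This was done alongside the IL-1α/TNF-α-stimulated ICAM-1 induction assay, and an IC50 was derived.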

SMILES	IC50 (HepG2) [mg/L]	IC50 (A549 [7]) [µM]	IC50 (A549 [8]) [µM]	IC50 (WI-38) [mg/L]	IC50 (WI-38 VA13) [mg/L]	Activity [1] [%]	Activity [2] [%]	Activity [3] [%]	Activity [4] [%]	Activity [5] [%]	Activity [6] [%]	IC50 (A549 [9]) [µM]
COc1cc([C@@H]2c3c(cc4c(c3OC)OCO4)C[C@H](COC(C)=O)[C@@H]2COC(C)=O)cc(OC)c1O	74.4 (≈ 148 µM)	107	13.4	41.3 (≈ 82.2 µM)	62.4 (≈ 124 µM)	–	–	–	–	–	–	> 316
CC(=O)O[C@H]1C(=O)[C@@]2(C)[C@H]([C@H](OC(=O)c3ccccc3)[C@]3(O)C[C@H](OC(=O)[C@H](O)[C@@H](NC(=O)c4ccccc4)c4ccccc4)C(C)=C1C3(C)C)[C@]1(OC(C)=O)CO[C@@H]1C[C@@H]2O [PACLITAXEL]	0.05 (≈ 0.0586 µM)	–	–	0.02 (≈ 0.0234 µM)	0.01 (≈ 0.0117 µM)	–	–	–	–	–	–	–
COc1cc(C[C@H]2CO[C@H](c3cc(OC)c4c(c3)OCO4)[C@H]2CO)cc2c1OCO2	72 (≈ 173 µM)	–	–	74.3 (≈ 178 µM)	99.1 (≈ 238 µM)	–	–	–	–	–	–	–
COc1ccc(CCN(C)CCCC(C#N)(c2ccc(OC)c(OC)c2)C(C)C)cc1OC (configuration not stated) [VERAPAMIL]	–	–	–	–	–	99	114	145	100	100	100	–
COc1cc([C@H]2OC[C@H]3[C@@H]2CO[C@@H]3c2ccc3c(c2)OCO3)cc(OC)c1O	> 100	–	–	> 100	> 100	–	–	–	–	–	–	–
COc1cccc2c1C(=O)c1c(O)c3c(c(O)c1C2=O)C[C@@](O)(C(=O)CO)C[C@@H]3O[C@H]1C[C@H](N)[C@H](O)[C@H](C)O1 [DOXORUBICIN]	0.48 (≈ 0.883 µM)	–	–	0.76 (≈ 1.4 µM)	0.08 (≈ 0.147 µM)	–	–	–	–	–	–	–

Now from value to compound, other results behind:

IC50 (HepG2) [mg/L]	IC50 (A549 [7]) [µM]	IC50 (A549 [8]) [µM]	SMILES	IC50 (WI-38) [mg/L]	IC50 (WI-38 VA13) [mg/L]	Activity [1] [%]	Activity [2] [%]	Activity [3] [%]	Activity [4] [%]	Activity [5] [%]	Activity [6] [%]	IC50 (A549 [9]) [µM]
13.2 (≈ 32.8 µM)	–	–	COc1cc([C@@H]2OC[C@@H]3[C@H]2CO[C@H]3c2cc(OC)c3c(c2)OCO3)cc(O)c1O	49.8 (≈ 124 µM)	5.3 (≈ 13.2 µM)	101	105	169	103	92	117	–
> 100	–	–	COc1cc([C@@H]2OC[C@@H]3[C@H]2CO[C@H]3c2cc(OC)c3c(c2)OCO3)cc(OC)c1O	96.6 (≈ 232 µM)	> 100	–	–	–	–	–	–	–
84.7 (≈ 218 µM)	–	–	COc1cc([C@H]2OC[C@@H]3C(c4cc(OC)c(O)c(OC)c4)OC[C@H]23)ccc1O (some centres not stated) [MEDIORESINOL]	76.9 (≈ 198 µM)	> 100	–	–	–	–	–	–	–
60.2 (≈ 205 µM)	–	–	COc1cc([C@H]2OC[C@@H]3C(=O)OC[C@@H]32)cc(OC)c1OC [ZHEPIRESINOL]	57.7 (≈ 196 µM)	50.7 (≈ 172 µM)	–	–	–	–	–	–	–
